≈ marks a conversion by molar mass, not a printed value.

The subject of this assay is Theileria parva. The experiment in a line: In vitro concentration required to reduce the proportion of schizont infected cells in the culture to 50% of that of untreated control in the 48 hr incubation period. The settings on record: read-out: ED50 (the source's name). Format: functional. The gist of the method: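 T. parva-infected cell cultures were exposed to fourfold serial dilutions of each drug for 48 h, and the proportion of schizont-infected cells was compared with untreated controls. ED50 was expressed in mg/L, with at least two tests per compound.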
As for `O=C1C(=O)c2ccccc2C(O)=C1CSC1CCCCC1`, the EC50 is greater than 10 mg/L.

Regarding `O=C1C(=O)c2ccccc2C(O)=C1CCCCCC1CCCCC1`, the EC50 was determined as 0.03 mg/L (≈ 0.0919 µM).

Take `CCCCCCCCCC1=C(O)C(=O)c2ccccc2C1=O`: the EC50 stood at 0.13 mg/L (≈ 0.433 µM).

Turning to `CCCCCC1=C(O)C(=O)c2ccccc2C1=O`, the EC50 worked out at 1 mg/L (≈ 4.09 µM).

Take `O=C1C(O)=C(CCCCCCC2=C(O)C(=O)c3ccccc3C2=O)C(=O)c2ccccc21`: the EC50 is greater than 10 mg/L.

With `O=C1C(=O)c2ccccc2C(O)=C1C1CC1`, the EC50 was 10 mg/L (≈ 46.7 µM).

Regarding `O=C1C(O)=C(C2C=CCCC2)C(=O)c2ccccc21` (centres undefined), the EC50 amounted to 1.5 mg/L (≈ 5.9 µM).

With `O=C1C(=O)c2ccccc2C(O)=C1CC1CCCCC1`, the EC50 is 0.03 mg/L (≈ 0.111 µM).

For the compound `O=C1C(=O)c2ccccc2C(O)=C1CCC1CCCCC1`, the EC50 amounted to 0.08 mg/L (≈ 0.281 µM).

For the compound `O=C1C(=O)c2ccccc2C(O)=C1NC(=O)C1CCCCC1`, the EC50 was greater than 10 mg/L.

Take `O=C1C(=O)c2ccccc2C(O)=C1C1CCCOC1` (centres undefined): the EC50 was found to be 6.8 mg/L (≈ 26.3 µM).

For `O=C1C(=O)c2ccccc2C(O)=C1CCCC1CCCCC1`, the EC50 is 0.06 mg/L (≈ 0.201 µM).

For the compound `CCCCCCCCCCCCCCCCC1=C(O)C(=O)c2ccccc2C1=O`, the EC50 amounted to 0.01 mg/L (≈ 0.0251 µM).

For the compound `O=C1C(=O)c2ccccc2C(O)=C1C1CCCCCCCCCCC1`, the EC50 amounted to 0.09 mg/L (≈ 0.264 µM).

Regarding `O=C1C(O)=C(CCCCCCCCC2CCCCC2)C(=O)c2ccccc21` [MENOCTONE], the EC50 worked out at 0.06 mg/L (≈ 0.163 µM).

With `NC1=C(CC2CCCCC2)C(=O)c2ccccc2C1=O`, the EC50 is greater than 10 mg/L.

As for `O=C1C(O)=C(CCCCCCCCC2=C(O)C(=O)c3ccccc3C2=O)C(=O)c2ccccc21`, the EC50 stood at 1 mg/L (≈ 2.18 µM).

Consider `O=C1C(O)=C(NCC2CCCCC2)C(=O)c2ccccc21`, for which the EC50 is greater than 10 mg/L.

`O=C1C(=O)c2ccccc2C(O)=C1c1ccccc1`: the EC50 is greater than 10 mg/L.

Take `O=C1C(=O)c2ccccc2C(O)=C1CCCCC1CCCCC1`: the EC50 was 0.06 mg/L (≈ 0.192 µM).

For the compound `O=C1C(=O)c2ccccc2C(O)=C1C1CCCCCC1`, the EC50 was 0.01 mg/L (≈ 0.037 µM).

Take `CCCCCCCCCCCCCC1=C(O)C(=O)c2ccccc2C1=O`: the EC50 was 0.006 mg/L (≈ 0.0168 µM).

For the compound `CCCCCCCCCCCCCCC1=C(O)C(=O)c2ccccc2C1=O`, the EC50 came out at 0.006 mg/L (≈ 0.0162 µM).

For the compound `CCCCCCCCCCCCCCCC1=C(O)C(=O)c2ccccc2C1=O`, the EC50 came out at 0.01 mg/L (≈ 0.026 µM).

Take `O=C1C(O)=C(CCCCCC2=C(O)C(=O)c3ccccc3C2=O)C(=O)c2ccccc21`: the EC50 is greater than 10 mg/L.

As for `O=C1C(=O)c2ccccc2C(O)=C1SC1CCCCC1`, the EC50 is 6.5 mg/L (≈ 22.5 µM).

`O=C1C(Cl)=C(CC2CCCCC2)C(=O)c2ccccc21`: the EC50 is greater than 10 mg/L.

Take `CCCCCCCCCCCCCCCCCC1=C(O)C(=O)c2ccccc2C1=O`: the EC50 worked out at 0.01 mg/L (≈ 0.0242 µM).

Take `O=C1C(=O)c2ccccc2C(O)=C1C1CC2CCC1C2` (centres undefined): the EC50 amounted to 0.06 mg/L (≈ 0.224 µM).

In the case of `O=C1C(=O)c2ccccc2C(O)=C1C1CCCC1`, the EC50 is 3.7 mg/L (≈ 15.3 µM).

For the compound `CC(=O)OC1=C(CC2CCCCC2)C(=O)c2ccccc2C1=O`, the EC50 turned out to be 1 mg/L (≈ 3.2 µM).

For the compound `O=C1C(O)=C(C2CCCCC2)C(=O)c2ccccc21` [PARVAQUONE], the EC50 came out at 0.006 mg/L (≈ 0.0234 µM).

As to `O=C1C(=O)c2ccccc2C(O)=C1CCCCCCCC1CCCCC1`, the EC50 was found to be 0.05 mg/L (≈ 0.141 µM).

In the case of `COc1ccc2c(c1)C(=O)C(C1CCCCCC1)=C(O)C2=O`, the EC50 is greater than 10 mg/L.

In the case of `O=C1C(=O)c2ccccc2C(O)=C1C1CCCCCCC1`, the EC50 turned out to be 0.007 mg/L (≈ 0.0246 µM).

For `CCCCCCCCCCCCC1=C(O)C(=O)c2ccccc2C1=O`, the EC50 was found to be 0.05 mg/L (≈ 0.146 µM).

On to `O=C1C(O)=C(CCCCCCCCCCC2=C(O)C(=O)c3ccccc3C2=O)C(=O)c2ccccc21`, for which the EC50 came to 10 mg/L (≈ 20.6 µM).

As for `O=C1C(=O)c2ccccc2C(O)=C1C1CCC1`, the EC50 came to 10 mg/L (≈ 43.8 µM).

With `O=C1C(O)=C(C2CCC(C3CCCCC3)CC2)C(=O)c2ccccc21` (centres undefined), the EC50 stood at 0.006 mg/L (≈ 0.0177 µM).

The values above are taken from ChEMBL document CHEMBL1121879, “In vitro activity of 2-alkyl-3-hydroxy-1,4-naphthoquinones against Theileria parva” (1981).
